# Article PMC7909006 (Clinical cancer research : an official journal of the …, 2020)
# Experiments:
# Population PK modeling = assay: Population PK modeling; parameters: species or system human; conditions: for RP2D based on body weight (population PK): exposure matched to adults receiving 800 mg daily
# Summary of the method: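 Nonlinear mixed-effects model: two compartments, sequential zero- and first-order absorption with lag time, linear elimination, and body weight as an allometric covariate on disposition parameters. Final-model estimates were used to simulate doses for ages 6–18 years that match steady-state exposure in adult TGCT patients given 800 mg daily.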
# [1] = Phase I safety and tolerability: adverse events; format: in vivo
# [2] = tested on: circulating monocytes and regulatory T cells and TAMs; conditions: cited from earlier work
# [3] = tested on: peripheral blood immune cells; assay: Pharmacodynamics: fold change in peripheral blood; format: in vivo, human
# Summary of the method: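 Complete blood counts, including absolute monocyte count, were taken as safety labs before treatment, mid-C1, before C2–C9, then every other cycle and at end of therapy. Patients took the oral agent once daily on a continuous 28-day cycle, dosed by BSA at 400, 600 or 800 mg/m2.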
# [4] = adult patients; cited from earlier work
# [5] = Plasma pharmacokinetics, noncompartmental analysis; format: in vivo, human; conditions: DL1 to DL3
# Summary of the method: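 Oral dosing once daily, BSA-based at 400, 600 or 800 mg/m2, rolling-six escalation. Peripheral blood sampled on C1 day 1 before dosing and at 0.5–24 h after, on day 15 before dosing and at 1–6 h after, and before dosing on day 16. Plasma assayed by validated LC-MS/MS (LLOQ 10 nmol/L). Cmax, Tmax, AUC and CL/F derived by noncompartmental analysis.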
smiles,measurement,setting,value
FC(F)(F)c1ccc(CNc2ccc(Cc3c[nH]c4ncc(Cl)cc34)cn2)cn1 [Pexidartinib],RP2D based on body weight (population PK),Population PK modeling; body weight < 30 kg,400 mg daily
same,RP2D based on body weight (population PK),Population PK modeling; body weight ≥ 30 & < 40 kg,600 mg daily
same,RP2D based on body weight (population PK),Population PK modeling; body weight ≥ 40 kg,800 mg daily
same,AUC,"Population PK modeling; human, plasma, oral, 800 mg, Steady-state AUC, 5th to 95th percentile, adult TGCT patients receiving 800 mg daily",96 to 255 µg·h/mL
same,"Recommended phase II dose (RP2D), BSA based","[1]; human, in vivo, 28 days",800 mg/m^2/day
same,Dose-limiting toxicities (DLT),[1]; in vivo,No DLTs
same,Tolerability,"[1]; in vivo, po",well tolerated
same,Maximum tolerated dose (MTD),[1]; up to 800 mg/m^2/dose,not reached
same,Effect on immune cells in a preclinical model,[2],decreases in circulating monocytes and regulatory T cells and TAMs
same,"Absolute Immature Granulocyte, Med. Fold Change (95% CI) from Day 1","[3]; 6–8 Days from C1, N=9","0.50 (0.10, 1.00)"
same,"Immature granulocytes, Med. Fold Change (95% CI) from Day 1","[3]; 6–8 Days from C1, N=9","0.50 (0.08, 0.67)"
same,"Absolute Eosinophil Count, Med. Fold Change (95% CI) from Day 1","[3]; 6–8 Days from C1, N=10","0.76 (0.50, 1.07)"
same,"Eosinophils %, Med. Fold Change (95% CI) from Day 1","[3]; 6–8 Days from C1, N=10","0.78 (0.55, 1.04)"
same,"Absolute Basophil Count, Med. Fold Change (95% CI) from Day 1","[3]; 6–8 Days from C1, N=12","0.92 (0.50, 1.00)"
same,"Basophils %, Med. Fold Change (95% CI) from Day 1","[3]; 6–8 Days from C1, N=12","0.95 (0.50, 1.13)"
same,"Absolute Lymphocyte Count, Med. Fold Change (95% CI) from Day 1","[3]; 6–8 Days from C1, N=13","0.97 (0.68, 1.20)"
same,"Absolute Monocyte Count, Med. Fold Change (95% CI) from Day 1","[3]; 6–8 Days from C1, N=13","0.58 (0.35, 0.81)"
same,"Absolute Neutrophil Count, Med. Fold Change (95% CI) from Day 1","[3]; 6–8 Days from C1, N=13","0.90 (0.77, 1.26)"
same,"Hemoglobin (Hgb), Med. Fold Change (95% CI) from Day 1","[3]; 6–8 Days from C1, N=13","1.03 (0.97, 1.08)"
same,"Lymphocytes %, Med. Fold Change (95% CI) from Day 1","[3]; 6–8 Days from C1, N=13","0.96 (0.81, 1.29)"
same,"Monocytes %, Med. Fold Change (95% CI) from Day 1","[3]; 6–8 Days from C1, N=13","0.60 (0.40, 0.87)"
same,"Neutrophils % + bands, Med. Fold Change (95% CI) from Day 1","[3]; 6–8 Days from C1, N=13","1.08 (0.96, 1.13)"
same,"Platelet Count, Med. Fold Change (95% CI) from Day 1","[3]; 6–8 Days from C1, N=13","1.10 (0.84, 1.17)"
same,"White blood cell (WBC), Med. Fold Change (95% CI) from Day 1","[3]; 6–8 Days from C1, N=13","0.89 (0.78, 1.07)"
same,"Absolute Immature Granulocyte, Med. Fold Change (95% CI) from Day 1","[3]; 14–16 Days from C1, N=9","0.50 (0.19, 1.00)"
same,"Immature granulocytes, Med. Fold Change (95% CI) from Day 1","[3]; 14–16 Days from C1, N=9","0.46 (0.30, 0.67)"
same,"Absolute Basophil Count, Med. Fold Change (95% CI) from Day 1","[3]; 14–16 Days from C1, N=11","0.67 (0.50, 1.00)"
same,"Absolute Eosinophil Count, Med. Fold Change (95% CI) from Day 1","[3]; 14–16 Days from C1, N=11","1.00 (0.81, 1.27)"
same,"Basophils %, Med. Fold Change (95% CI) from Day 1","[3]; 14–16 Days from C1, N=11","0.83 (0.50, 1.13)"
same,"Eosinophils %, Med. Fold Change (95% CI) from Day 1","[3]; 14–16 Days from C1, N=11","0.97 (0.92, 1.53)"
same,"Absolute Lymphocyte Count, Med. Fold Change (95% CI) from Day 1","[3]; 14–16 Days from C1, N=13","0.88 (0.73, 1.03)"
same,"Absolute Monocyte Count, Med. Fold Change (95% CI) from Day 1","[3]; 14–16 Days from C1, N=13","0.56 (0.40, 0.89)"
same,"Absolute Neutrophil Count, Med. Fold Change (95% CI) from Day 1","[3]; 14–16 Days from C1, N=13","0.96 (0.64, 1.15)"
same,"Hemoglobin (Hgb), Med. Fold Change (95% CI) from Day 1","[3]; 14–16 Days from C1, N=13","0.97 (0.91, 1.00)"
same,"Lymphocytes %, Med. Fold Change (95% CI) from Day 1","[3]; 14–16 Days from C1, N=13","0.92 (0.87, 1.25)"
same,"Monocytes %, Med. Fold Change (95% CI) from Day 1","[3]; 14–16 Days from C1, N=13","0.67 (0.52, 0.89)"
same,"Neutrophils % + bands, Med. Fold Change (95% CI) from Day 1","[3]; 14–16 Days from C1, N=13","1.08 (0.96, 1.13)"
same,"Platelet Count, Med. Fold Change (95% CI) from Day 1","[3]; 14–16 Days from C1, N=13","0.97 (0.83, 1.13)"
same,"White blood cell (WBC), Med. Fold Change (95% CI) from Day 1","[3]; 14–16 Days from C1, N=13","0.85 (0.65, 1.06)"
same,"Absolute Immature Granulocyte, Med. Fold Change (95% CI) from Day 1","[3]; 27–29 Days from C1, N=6","0.20 (0.00, 2.50)"
same,"Immature granulocytes, Med. Fold Change (95% CI) from Day 1","[3]; 27–29 Days from C1, N=6","0.24 (0.00, 2.00)"
same,"Absolute Eosinophil Count, Med. Fold Change (95% CI) from Day 1","[3]; 27–29 Days from C1, N=8","0.63 (0.31, 5.37)"
same,"Eosinophils %, Med. Fold Change (95% CI) from Day 1","[3]; 27–29 Days from C1, N=8","0.76 (0.48, 4.19)"
same,"Absolute Basophil Count, Med. Fold Change (95% CI) from Day 1","[3]; 27–29 Days from C1, N=9","0.33 (0.00, 0.67)"
same,"Basophils %, Med. Fold Change (95% CI) from Day 1","[3]; 27–29 Days from C1, N=9","0.22 (0.00, 0.83)"
same,"Absolute Lymphocyte Count, Med. Fold Change (95% CI) from Day 1","[3]; 27–29 Days from C1, N=10","0.86 (0.60, 1.21)"
same,"Absolute Monocyte Count, Med. Fold Change (95% CI) from Day 1","[3]; 27–29 Days from C1, N=10","0.64 (0.26, 0.88)"
same,"Absolute Neutrophil Count, Med. Fold Change (95% CI) from Day 1","[3]; 27–29 Days from C1, N=10","0.70 (0.46, 1.66)"
same,"Hemoglobin (Hgb), Med. Fold Change (95% CI) from Day 1","[3]; 27–29 Days from C1, N=10","1.03 (0.95, 1.13)"
same,"Lymphocytes %, Med. Fold Change (95% CI) from Day 1","[3]; 27–29 Days from C1, N=10","1.28 (0.47, 1.95)"
same,"Monocytes %, Med. Fold Change (95% CI) from Day 1","[3]; 27–29 Days from C1, N=10","0.84 (0.26, 1.06)"
same,"Neutrophils % + bands, Med. Fold Change (95% CI) from Day 1","[3]; 27–29 Days from C1, N=10","0.97 (0.78, 1.30)"
same,"Platelet Count, Med. Fold Change (95% CI) from Day 1","[3]; 27–29 Days from C1, N=10","0.94 (0.79, 1.18)"
same,"White blood cell (WBC), Med. Fold Change (95% CI) from Day 1","[3]; 27–29 Days from C1, N=10","0.81 (0.58, 1.28)"
same,Liver toxicity in adult trials,[4],"idiosyncratic, serious (grade 4–5) liver toxicity was observed in a small subset of patients"
same,AUC0–24 dependence on dose,[5],rose with increasing dose
